For orientation: pIC50 means the IC50 on a negative log10 scale, so that one unit is a factor of ten. A high value points to a low IC50.

Each structure is given as a SMILES string. pIC50: −log10 of the molar value. Where only a bound is given, the exact number is not on record here.

Assay [1] deals with L1210. The assay can be described thus: Antitumor activity was determined against the ip implanted L1210 leukemia in mice by change in […] at 100 mg/kg (treatment of 1-5qd schedule) dosage. It counts as functional, Mus musculus. Conditions: route intraperitoneal. Put shortly:
(§1)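 DBA/2J mice, 6 per group (wt 23-28 g), inoculated ip with 1×10^6 L1210 cells on day 0. Treatment was given ip in 0.9% NaCl with 0.5% Tween-80, starting 24 h later. Weight change was taken on day 8. Mice were observed daily until death or 45 days. Median survival T/C and %ILS = (T/C − 1) × 100 came from survivors per NCI protocols, and 45-day survivors were counted.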

Assay [2] deals with L1210. The assay can be described thus: Antitumor activity was determined against the ip implanted L1210 leukemia in mice by percent increase in life span at 100 mg/kg (treatment of 1-5qd schedule) dosage. Format: functional, Mus musculus. Particulars: route intraperitoneal. Put shortly: (§2)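 DBA/2J mice in groups of 6 (wt 23-28 g) were inoculated ip with 1×10^6 L1210 cells on day 0. Dosing was ip from 24 h, in 0.9% NaCl with 0.5% Tween-80 (conjugates sonicated), across a range of doses. Mice were observed daily until death or 45 days. Median T/C was computed from survivors per NCI protocols, and ILS = (T/C − 1)×100.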

The test system of assay [3] is P388. The assay can be described thus: Antitumor activity was determined against the ip implanted P388 leukemia in mice by range in survival days at 60 mg/kg (1-5qd treatment schedule) dosage; 21-24. It counts as functional, Mus musculus. Conditions: route intraperitoneal.
For assay [4], the system named is L1210. The assay can be described thus: Antitumor activity was determined against the ip implanted L1210 leukemia in mice by percent median survival rate (treated/control) at 40 mg/kg (treatment of 1-5qd schedule) dosage; 30.0/8.0. Format: functional, Mus musculus. Conditions: route intraperitoneal. Summed up: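 DBA/2J mice, 23-28 g, in groups of 6, were inoculated ip with 1×10^6 L1210 cells on day 0. Dosing was ip starting 24 h later on the stated daily schedules. Conjugates were given as sonicated solutions and reference prodrugs as suspensions in 0.9% NaCl with 0.5% Tween-80. Mice were observed daily until death or 45 days. Median survival T/C was calculated from survivors per NCI protocols.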

Assay [5] has as its system L1210. The assay can be described thus: Antitumor activity was determined against the ic implanted L1210 lymphoid leukemia in mice by range in survival days at 300 mg/kg (1 qd treatment schedule) dosage; Range is 19-23. Format: functional, Mus musculus.
Assay [6] relates to L1210. The assay can be described thus: Antitumor activity was determined against the ip implanted L1210 leukemia in mice by change in […] at 300 mg/kg (treatment of 1qd schedule) dosage. It counts as functional, Mus musculus. Particulars: route intraperitoneal. Put shortly:
as §1

The test system of assay [7] is L1210. The assay can be described thus: Antitumor activity was determined against the ic implanted L1210 lymphoid leukemia in mice by percent median survival rate (treated/control) at 300 mg/kg (1 qd treatment schedule) dosage; 21.0/7.0. It counts as functional, Mus musculus.
Assay [8] deals with L1210. The assay can be described thus: Antitumor activity against ic implanted L1210 lymphoid leukemia in mice expressed as active dose range (1-5qd treatment schedule) required to produce increase in life span by >25% was determined; Range is 40-80. It counts as functional, Mus musculus. Put shortly: (§3)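 DBA/2J mice, groups of 6 (26-32 g), got 1 × 10^5 L1210 cells ic on day 0. Dosing was ip starting 24 h later, as a sonicated solution or suspension in 0.9% NaCl with 0.5% Tween-80, over a wide dose range. Mice were followed daily until death. Median survival T/C was taken from survivors per NCI protocols, and ILS = (T/C − 1) × 100. Active range means doses giving ILS ≥25%; optimal dose means greatest ILS.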

The test system of assay [9] is L1210. The assay can be described thus: Antitumor activity was determined against the ip implanted L1210 leukemia in mice by percent increase in life span at 40 mg/kg (treatment of 1-5qd schedule) dosage. It counts as functional, Mus musculus. Conditions: route intraperitoneal. Summed up:
as §2

The test system of assay [10] is P388. The assay can be described thus: Antitumor activity was determined against the ip implanted P388 leukemia in mice by range in survival days at 133 mg/kg (treatment of 1,5,9qd schedule) dosage; Range is 31->45. It counts as functional, Mus musculus. Conditions: route intraperitoneal.
Assay [11] relates to L1210. The assay can be described thus: Antitumor activity was determined against the ic implanted L1210 lymphoid leukemia in mice by range in survival days at 167 mg/kg (treatment of 1, 5, 9qd schedule) dosage; Range is 14-22. It counts as functional, Mus musculus.
The subject of assay [12] is L1210. The assay can be described thus: Antitumor activity was determined against the ip implanted L1210 leukemia in mice by change in […] at 80 mg/kg (treatment of 1-5qd schedule) dosage. Format: functional, Mus musculus. Conditions: route intraperitoneal. Put shortly:
as §1

The test system of assay [13] is L1210. The assay can be described thus: Antitumor activity against ic implanted L1210 lymphoid leukemia in mice expressed as active dose range (1-5qd treatment schedule) required to produce increase in life span by >25% was determined; Range is 40-100. It counts as functional, Mus musculus. Put shortly: as §3
Assay [14] concerns L1210. The assay can be described thus: Antitumor activity against ip implanted L1210 leukemia in mice expressed as active dose range (1 qd treatment schedule) required to produce increase in life span by >25% was determined; Range is 300-400. Format: functional, Mus musculus. Put shortly:
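DBA/2J mice, groups of 6 (23-28 g), were inoculated ip with 1 × 10^6 L1210 cells on day 0. Dosing was ip from 24 h, in 0.9% NaCl with 0.5% Tween-80 (sonicated solution or suspension). Mice were observed daily until death or day 45. Median survival T/C followed NCI protocols, and ILS = (T/C − 1) × 100. Active range means doses giving ILS ≥25%; optimal dose means greatest ILS.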

Assay [15] concerns L1210. The assay can be described thus: Antitumor activity was determined against the ic implanted L1210 lymphoid leukemia in mice by percent increase in life span at 167 mg/kg (treatment of 1, 5, 9qd schedule) dosage. Format: functional, Mus musculus. Put shortly: as §3
Assay [16] relates to P388. The assay can be described thus: Antitumor activity against ip implanted P388 leukemia in mice expressed as active dose range (1,5,9qd treatment schedule) required to produce increase in life span by >25% was determined; Range is 67-133. Format: functional, Mus musculus. Summed up: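 P388 leukemia: 1 × 10^6 cells were given ip on day 0 to DBA/2J mice, groups of 6 (23-33 g). Treatment was ip from 24 h after inoculation, vehicle 0.9% NaCl with 0.5% Tween-80. Mice were observed daily until death or 45 days. Median survival T/C was calculated from survivors per NCI protocols, and ILS = (T/C − 1) × 100. Active range means doses giving ILS ≥25%; optimal dose means greatest ILS.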

Assay [17] deals with P388. The assay can be described thus: Antitumor activity was determined against the ip implanted P388 leukemia in mice by 45-day survivors in mice at 300 mg/kg (treatment of 1qd schedule) dosage. Particulars: route intraperitoneal.
The subject of assay [18] is L1210. The assay can be described thus: Antitumor activity was determined against the ic implanted L1210 lymphoid leukemia in mice by median survival time at 100 mg/kg (treatment of 1-5qd schedule) dosage; 22.0/7.0.
In the next assay the test system is AMML. The assay can be described thus: Compound was tested for the inhibition of AMML (acute myelomonocytic leukemia). Format: functional, cell-based. Particulars: Homo sapiens. Put shortly:
(§4)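 Human leukemia and solid tumor cells in culture were exposed to compound for 48 h. Viability was scored by trypan blue dye exclusion. IC50 (50% inhibition) was estimated from response curves of three separate experiments.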

The subject of another assay is CML/BC. The assay can be described thus: Compound was tested for the inhibition of CML/BC(chronic myeloid leukemia, blast crisis). It counts as functional, cell-based. Conditions: Homo sapiens. Summed up: as §4
Another assay concerns Glioblastoma cell line. The assay can be described thus: Compound was tested for the inhibition of glioblastoma. It counts as functional, cell-based. Particulars: Homo sapiens. Put shortly:
as §4

In assay [19] the test system is L1210. The assay can be described thus: Antitumor activity against ic implanted L1210 lymphoid leukemia in mice expressed as active dose range (1-5qd treatment schedule) required to produce increase in life span by >25% was determined; Range is 50-300. It counts as functional, Mus musculus. Put shortly:
as §3

As for `CCCCCCCCCCCCCCCCCCOCC(COP(=O)(O)OP(=O)(O)OC[C@H]1O[C@@H](n2ccc(N)nc2=O)[C@@H](O)[C@@H]1O)OC(=O)CCCCCCCCCCCCCCC` (mixture of isomers), in the assay with L1210 [1], the Weight change is -0.95 g mouse-1. The same compound had an ILS with L1210 [2] of 229. Also, in the assay on P388 [3], the Range is given as 21.

As for `CCCCCCCCCCCCCCCC(=O)OC[C@H](COP(=O)(O)OP(=O)(O)OC[C@H]1O[C@@H](n2ccc(N)nc2=O)[C@@H](O)[C@@H]1O)OC(=O)CCCCCCCCCCCCCCC`, the median survival time worked out at 30 days in the assay with L1210 [4] and 21 days in the assay on L1210 [7]. The values for the Range in the assay with L1210 [5] and in the assay on P388 [10] were 19 and 31, respectively. In the assay with L1210 [6], this compound came in with a Weight change of -0.62 g mouse-1. In the assay on L1210 [8], this compound had an Active dose range of 40 mg/kg/day. Moreover, the ILS in the assay with L1210 [9] is listed as 275.

Turning to `CCCCCCCCCCCCCCCCOCC(COP(=O)(O)OP(=O)(O)OC[C@H]1O[C@@H](n2ccc(N)nc2=O)[C@@H](O)[C@@H]1O)OC(=O)CCCCCCCCCCCCCCC` (mixture of isomers), the Range in the assay with L1210 [11] is 14. The Weight change in the assay with L1210 [12] was 0.33 g mouse-1. Also, the Active dose range with L1210 [13] came to 40 mg/kg/day; in the assay with L1210 [14], 300 mg/kg/day; with P388 [16], 67 mg/kg/day. The same compound had an ILS in the assay on L1210 [15] of 200. Also, the Survivors in the assay with P388 [17] came out at 6. Moreover, the median survival time in the assay with L1210 [18] is 22 days.

In the case of `Nc1ccn([C@@H]2O[C@H](CO)[C@@H](O)[C@@H]2O)c(=O)n1` [CYTARABINE], the pIC50 is 5.64 in the assay on AMML, 6.68 in the assay on CML/BC and less than 4.00 in the assay on Glioblastoma cell line. Also, the Active dose range with L1210 [19] is 50 mg/kg/day.

The values are drawn from ChEMBL document CHEMBL1123247, “Nucleoside conjugates. 7. Synthesis and antitumor activity of 1-beta-D-arabinofuranosylcytosine conjugates of ether lipids” (J Med Chem, 1986).
